# How the values were obtained:
# P2Y purinoceptor 1 [1] = biological target: T1, P2Y purinoceptor 1 (Meleagris gallopavo, UniProt P49652); assay: (§1) Agonist activity at turkey P2Y purinoceptor 1 expressed in human 1321N1 cells assessed as increase in intracellular calcium concentration by spectrofluorimetry
# Summary of the method: (§2)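 1321N1 astrocytoma cells lacking endogenous P2Y receptors, stably transfected with turkey P2Y1, human P2Y2, human P2Y4 or rat P2Y6, grown in DMEM with 5% FBS, penicillin/streptomycin and 500 µg/mL G-418. Fura-2-loaded cell suspensions were exposed at 37 °C in 10 mM Hepes-buffered saline, pH 7.4, with 1 mM CaCl2 and 1 mM MgCl2. Peak [Ca2+]i rise by dual-excitation spectrofluorometry across concentrations; EC50 from curve fits; three experiments on separate days per subtype.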
# P2Y purinoceptor 1 [2] = biological target: T1, P2Y purinoceptor 1; assay: as §1; remark: listed apart in the source
# P2Y purinoceptor 6 [3] = biological target: T2, P2Y purinoceptor 6 (Rattus norvegicus, UniProt Q63371); assay: (§3) Agonist activity at rat P2Y purinoceptor 6 expressed in human 1321N1 cells assessed as increase in intracellular calcium concentration by spectrofluorimetry; summary of the method: as §2
# T2 sequence (Q63371 whole entry): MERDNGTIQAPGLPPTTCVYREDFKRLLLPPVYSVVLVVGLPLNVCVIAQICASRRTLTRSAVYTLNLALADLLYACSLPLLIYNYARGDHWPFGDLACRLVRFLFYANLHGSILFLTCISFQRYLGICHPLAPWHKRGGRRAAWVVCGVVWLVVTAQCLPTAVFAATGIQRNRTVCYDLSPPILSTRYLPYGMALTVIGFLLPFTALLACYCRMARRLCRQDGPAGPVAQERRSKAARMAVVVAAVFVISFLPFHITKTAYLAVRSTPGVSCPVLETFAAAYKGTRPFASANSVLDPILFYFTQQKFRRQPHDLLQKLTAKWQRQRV
# P2Y purinoceptor 6 [4] = biological target: T2, P2Y purinoceptor 6; assay: as §3; summary of the method: as §2; remark: listed apart in the source
# P2Y purinoceptor 4 [5] = biological target: T3, P2Y purinoceptor 4 (Homo sapiens, UniProt P51582); assay: (§4) Agonist activity at human P2Y purinoceptor 4 expressed in human 1321N1 cells assessed as increase in intracellular calcium concentration by spectrofluorimetry
# T3 sequence (P51582 whole entry): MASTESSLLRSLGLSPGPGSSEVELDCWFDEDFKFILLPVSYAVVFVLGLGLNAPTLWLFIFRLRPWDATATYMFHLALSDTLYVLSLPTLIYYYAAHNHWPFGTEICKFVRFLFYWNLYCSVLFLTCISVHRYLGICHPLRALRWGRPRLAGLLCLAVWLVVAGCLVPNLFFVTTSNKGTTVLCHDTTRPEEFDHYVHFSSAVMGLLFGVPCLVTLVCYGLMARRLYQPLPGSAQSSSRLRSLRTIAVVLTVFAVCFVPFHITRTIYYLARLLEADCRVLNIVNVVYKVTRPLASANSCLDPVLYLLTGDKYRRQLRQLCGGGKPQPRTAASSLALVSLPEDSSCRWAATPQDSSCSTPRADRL
# Summary of the method: (§5)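 1321N1 astrocytoma cells (no endogenous P2Y receptors) stably expressing hP2Y4, grown in DMEM with 5% FBS, penicillin/streptomycin and 500 μg/mL G-418. Fura-2-loaded cell suspensions; compounds applied at various concentrations, 37 °C, 10 mM Hepes-buffered saline pH 7.4 with 1 mM CaCl2/MgCl2. Peak [Ca2+]i rise by dual-excitation fluorometry gives EC50; UTP reference agonist; three experiments on separate days.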
# P2Y purinoceptor 4 [6] = biological target: T3, P2Y purinoceptor 4; assay: as §4; summary of the method: as §5; remark: listed apart in the source
# P2Y purinoceptor 2 [7] = biological target: T4, P2Y purinoceptor 2 (Homo sapiens, UniProt P41231); assay: (§6) Agonist activity at human P2Y purinoceptor 2 expressed in human 1321N1 cells assessed as increase in intracellular calcium concentration by spectrofluorimetry
# T4 sequence (P41231 whole entry): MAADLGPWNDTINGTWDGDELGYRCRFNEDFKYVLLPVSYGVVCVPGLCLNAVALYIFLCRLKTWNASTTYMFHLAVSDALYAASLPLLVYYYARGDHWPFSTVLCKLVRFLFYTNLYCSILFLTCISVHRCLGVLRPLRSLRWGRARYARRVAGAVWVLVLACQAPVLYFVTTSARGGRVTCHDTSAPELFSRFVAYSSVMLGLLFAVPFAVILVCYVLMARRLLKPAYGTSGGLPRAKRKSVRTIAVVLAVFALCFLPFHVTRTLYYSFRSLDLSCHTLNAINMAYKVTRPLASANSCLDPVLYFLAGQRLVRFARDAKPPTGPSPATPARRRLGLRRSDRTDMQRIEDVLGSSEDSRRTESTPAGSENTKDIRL
# P2Y purinoceptor 2 [8] = biological target: T4, P2Y purinoceptor 2; assay: as §6; summary of the method: as §2; remark: listed apart in the source
# T1 sequence (P49652 whole entry): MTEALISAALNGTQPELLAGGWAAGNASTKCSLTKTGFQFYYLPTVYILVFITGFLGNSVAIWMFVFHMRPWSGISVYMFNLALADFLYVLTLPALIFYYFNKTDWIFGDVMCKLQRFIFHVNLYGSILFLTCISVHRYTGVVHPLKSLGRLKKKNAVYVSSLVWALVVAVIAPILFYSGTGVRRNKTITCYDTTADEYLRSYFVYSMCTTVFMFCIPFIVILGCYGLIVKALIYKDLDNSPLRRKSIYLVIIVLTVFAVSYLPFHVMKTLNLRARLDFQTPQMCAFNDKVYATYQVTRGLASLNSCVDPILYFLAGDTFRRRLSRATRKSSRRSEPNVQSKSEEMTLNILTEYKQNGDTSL
smiles,measurement,setting,value
BP(=O)(OC[C@H]1O[C@@H](n2cnc3c(N)ncnc32)[C@H](O)[C@@H]1O)OP(=O)(O)OP(=O)(O)OC[C@H]1O[C@@H](n2cnc3c(N)ncnc32)[C@H](O)[C@@H]1O (some centres undefined),EC50,P2Y purinoceptor 1 [1],800 nM
same,EC50,P2Y purinoceptor 1 [2],800 nM
BP(=O)(OP(=O)(O)OC[C@H]1O[C@@H](n2ccc(=O)[nH]c2=O)[C@H](O)[C@@H]1O)OP(=O)(O)OP(=O)(O)OC[C@H]1O[C@@H](n2ccc(=O)[nH]c2=O)[C@H](O)[C@@H]1O (some centres undefined),EC50,P2Y purinoceptor 6 [3],1930 nM
same,EC50,P2Y purinoceptor 6 [4],1930 nM
BP(=O)(OC[C@H]1O[C@@H](n2ccc(=O)[nH]c2=O)[C@H](O)[C@@H]1O)OP(=O)(O)OP(=O)(O)OP(=O)(O)OC[C@H]1O[C@@H](n2ccc(=O)[nH]c2=O)[C@H](O)[C@@H]1O (some centres undefined),EC50,P2Y purinoceptor 4 [5],9400 nM
same,EC50,P2Y purinoceptor 6 [3],36100 nM
same,EC50,P2Y purinoceptor 6 [4],36100 nM
same,EC50,P2Y purinoceptor 4 [6],9400 nM
BP(=O)(OC[C@H]1O[C@@H](n2ccc(=O)[nH]c2=O)[C@H](O)[C@@H]1O)OP(=O)(O)OP(=O)(O)OC[C@H]1O[C@@H](n2ccc(=O)[nH]c2=O)[C@H](O)[C@@H]1O (some centres undefined),EC50,P2Y purinoceptor 6 [3],720 nM
same,EC50,P2Y purinoceptor 6 [4],720 nM
BP(=O)(OC[C@H]1O[C@@H](n2cnc3c(N)ncnc32)[C@H](O)[C@@H]1O)OP(=O)(O)OP(=O)(O)OP(=O)(O)OC[C@H]1O[C@@H](n2cnc3c(N)ncnc32)[C@H](O)[C@@H]1O (some centres undefined),EC50,P2Y purinoceptor 2 [7],25900 nM
same,EC50,P2Y purinoceptor 1 [1],1480 nM
same,EC50,P2Y purinoceptor 1 [2],1480 nM
same,EC50,P2Y purinoceptor 2 [8],25900 nM
BP(=O)(OP(=O)(O)OC[C@H]1O[C@@H](n2cnc3c(N)ncnc32)[C@H](O)[C@@H]1O)OP(=O)(O)OP(=O)(O)OC[C@H]1O[C@@H](n2ccc(=O)[nH]c2=O)[C@H](O)[C@@H]1O (some centres undefined),EC50,P2Y purinoceptor 6 [3],1290 nM
same,EC50,P2Y purinoceptor 6 [4],1290 nM
same,EC50,P2Y purinoceptor 1 [2],6900 nM
same,EC50,P2Y purinoceptor 2 [8],64200 nM
BP(=O)(OP(=O)(O)OC[C@H]1O[C@@H](n2cnc3c(N)ncnc32)[C@H](O)[C@@H]1O)OP(=O)(O)OP(=O)(O)OC[C@H]1O[C@@H](n2cnc3c(N)ncnc32)[C@H](O)[C@@H]1O (some centres undefined),EC50,P2Y purinoceptor 1 [1],3000 nM
same,EC50,P2Y purinoceptor 1 [2],3000 nM
BP(=O)(OP(=O)(O)OC[C@H]1O[C@@H](n2ccc(=O)[nH]c2=O)[C@H](O)[C@@H]1O)OP(=O)(O)OP(=O)(O)OC[C@H]1O[C@@H](n2cnc3c(N)ncnc32)[C@H](O)[C@@H]1O (some centres undefined),EC50,P2Y purinoceptor 6 [3],20900 nM
same,EC50,P2Y purinoceptor 1 [1],500 nM
same,EC50,P2Y purinoceptor 6 [4],20900 nM
same,EC50,P2Y purinoceptor 1 [2],500 nM
